Results on four compounds are retold here after publication PMC6904836 (International Journal for Parasitology: Drugs and Drug …, 2019).

In data set [1] the test system is L. major (MHOM/IL/SU73/WR779). In words: Luciferase amastigote macrophage assay in RAW 264.7. The data set is classed as cell-based. The note with it: Leishmania major, RAW264.7, 96 h, read-out: EC50 L. major. A digest of the protocol: (§1)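 RAW 264.7 macrophages (10,000/well) were incubated 24 h at 37 °C/5% CO2, then infected with luciferase-transfected promastigotes in DMEM + 10% HiFBS. Promastigotes were maintained in Schneider's + 20% HiFBS at 22 °C. Compounds (DMSO stock 11.5 mM) ran from 10 μg/ml in 1:2 dilutions, 0.2% DMSO final, for 96 h at 37 °C. D-luciferin was added at 150 μg/mL final for 30 min before the luminescence read. Amphotericin B control was run in octuplicate.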

Data set [2] concerns L. guyanensis (MHOM/GY/06/PAB-3985-WR-2853/A Chan). The description is as above. It counts as cell-based. The note with it: Leishmania guyanensis, RAW264.7, 96 h, read-out: EC50 L. guyanensis. A digest of the protocol:
as §1

Data set [3] deals with L. tropica (MHOM/SU/74/K-27 WR-2995). In words: Luciferase amastigote macrophage assay in RAW 264.7. It counts as cell-based. The note with it: Leishmania tropica, RAW264.7, 96 h, read-out: EC50 L. tropica.
The subject of data set [4] is L. major (NIH173 (MHOM/IR/-/173)). In words: Lesion cure model, BALB/c mice infected with luciferase-expressing L. major. It counts as in vivo. The note with it: BID; for bioluminescence signal (parasite load) at the infection site: vs vehicle control.
The subject of data set [5] is L. major (MHOM/SA/85/JISH118). Put plainly: L. major - BALB/c mouse model of CL. It counts as in vivo, BALB/c mice. The note with it: for % reduction Lesion size / % reduction Parasite load: n = 5.
The next data set is described as follows: in vitro. The note with it: human.
For data set [6] the following is noted: pH7.4; ref DNDi unpublished data; cited from earlier work.
Setting [7] is: 50 mg/kg/day, compared to the untreated control.
Where [8] appears, read: study 1, 50 mg/kg PO, 5 days, day 11 post end of treatment.
The mark [9] stands for this setting: study 2, 50 mg/kg PO, 10 days, day 11 post end of treatment.
[10] abbreviates: study 2, 50 mg/kg PO, 10 days, day 80.

Each structure is given as a SMILES string. pEC50: −log10 of the molar value. Where “and” joins values, the source holds several entries; their conditions need not be identical. Equal values may be shown once.

Consider `C[C@@H]1[C@H](O)[C@@H](C)/C=C/C=C/C=C/C=C/C=C/C=C/C=C/[C@H](O[C@@H]2O[C@H](C)[C@@H](O)[C@H](N)[C@@H]2O)C[C@@H]2O[C@](O)(C[C@@H](O)C[C@@H](O)[C@H](O)CC[C@@H](O)C[C@@H](O)CC(=O)O[C@H]1C)C[C@H](O)[C@H]2C(=O)O` [Amphotericin B, amphotericin B deoxycholate, reference compound], for which the negative-log EC50 (pEC50) in data set [1] was 7.52; in data set [2], 7.52; in data set [3] it was 8.00.

Consider `O=[N+]([O-])c1cn2c(n1)O[C@@H](COc1ccc(-c3ccc(F)cc3)nc1)CC2` [DNDI-0690], for which the negative-log EC50 (pEC50) in data set [1] is 6.47; in data set [2], 6.07. Moreover, in data set [4] (study 1, 25 mg/kg PO, 10 days, day 11 post end of treatment), the “lesion size reduction vs respective vehicle control” value was 89.8%. Also, the “bioluminescence signal (parasite load) at the infection site” value in data set [4] (study 1, 25 mg/kg PO, 10 days) is reported as “significantly reduce”.

As for `Cc1c(C(=O)Nc2ccc3c(c2)B(O)OC3)nnn1-c1ccccn1` [DNDI-6148], the pEC50 in data set [1] was 7.15; in data set [2], 7.30; in data set [3] it was 6.62; in the data set “in vitro”, 3.74. For the same compound, the “lesion size reduction” value in data set [5] (setting [7]) is listed as “no visible nodule”. In addition, the “reduction of the parasite load as measured by qPCR” value in data set [5] (setting [7]) is approximately 2 log-fold. Further, the “% reduction Lesion size” value in data set [5] (Oral, 12.5 mg/kg, BID, 10 days) was 66.7%; in data set [5] (Oral, 25 mg/kg, BID, 10 days) it was 85.4%; in data set [5] (Oral, 50 mg/kg, BID, 5 days) it was 43.2%; in data set [5] (Oral, 50 mg/kg, BID, 10 days), 100.0% and 75.7% and 91.9%; in data set [5] (Oral, 50 mg/kg, QD, 10 days), 100.0%. Also, the “% reduction Parasite load” value in data set [5] (Oral, 12.5 mg/kg, BID, 10 days, qPCR day 11) is 92.35%; in data set [5] (Oral, 25 mg/kg, BID, 10 days, qPCR day 11), 98.49%; in data set [5] (Oral, 50 mg/kg, BID, 5 days, qPCR), 100.00%; in data set [5] (Oral, 50 mg/kg, BID, 10 days, qPCR day 11, 50 mg/kg), 99.56% and 100.00% and 98.41%; in data set [5] (Oral, 50 mg/kg, QD, 10 days, qPCR day 11), 97.73%; in data set [5] (Topical, Sat sol in PG-EtOH (1:1), 50 μl BID, 10 days, qPCR day 11), 71.49% and 99.68%. Moreover, in data set [4] (setting [8]), the “lesion size reduction vs respective vehicle control” value is recorded as 93.2%. Also, the “mice clear of any detectable infection” value in data set [4] (setting [8]) is listed as 1/5. In data set [4] (study 1, 50 mg/kg PO, 5 days), the “bioluminescence signal (parasite load) at the infection site” value is listed as “significantly reduce”. Further, in data set [4] (setting [9]), the “mice cured (no visible lesion), no detectable parasite load by bioluminescence” value was 3/6. Besides, the “overall lesion size reduction compared to the average VC lesion size” value in data set [4] (setting [9]) is 99.3%. Besides, the “mice cured, no detectable parasite load” value in data set [4] (study 2, 50 mg/kg PO, 10 days, day 18 post end of treatment) is recorded as 6/6. Also, the “mice that had developed papules” value in data set [4] (study 2, 50 mg/kg PO, 10 days, day 61 post end of treatment) is reported as 0/5; in data set [4] (study 2, 50 mg/kg PO, 10 days, day 74 post end of treatment) it was 1/5. The average lesion size in data set [4] (setting [10]) is listed as 1.98 mm^2. The “mice that had developed lesions” value in data set [4] (setting [10]) is recorded as 1/5. Moreover, the “distribution coefficient (log D), DNDi data” value in data set [6] is on record as 1.92.

Take `O=[N+]([O-])c1cn2c(n1)OC[C@H](Oc1ccc(OC(F)(F)F)cc1)C2` [DNDI-8219, (6 R)-2-Nitro-6-[4-(trifluoromethoxy)phenoxy]-6,7-dihydro-5 H-imidazo[2,1-b][1,3]oxazine]: the negative logarithm of the EC50 (pEC50) in data set [1] was 7.52; in data set [2], 6.42; in data set [3], 5.92; in “in vitro”, less than 3.70.
